# The list is not random: actives were taken first. Their share in the collection is about 2.3%.
# Dynein cargo inh: dynein cargo transport inhibition; z-score, hits read low; 0.47% of 220,000 active; 3617.4 mouse cells, GR-EGFP nuclear translocation imaging; test concentration mostly 20 µM; stimulated with dexamethasone, 1 µM; hits give low values; AID 1381;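 active means plate z-score of nuclear minus cytoplasmic receptor signal below a set negative limit, without overly bright fluorescence or cell loss, cut at about -3.5 in these data, passing the limit was not always enough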;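 further: z-score of nuclear minus cytoplasmic ring GR-EGFP intensity difference per well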
#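 Buffer or medium – tet-free medium with charcoal-stripped serum · Signal – automated 10x imaging of fixed Hoechst-stained cells · Also added – dexamethasone agonist, 1.0 µM final, for 30 min · Incubation – induction 48 h, compound 1 h, agonist 30 min · Read-out – GR-EGFP nuclear translocation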
# Autophagy mod: alters autophagy in cells; MEF GFP-LC3 puncta imaging; test concentration mostly 10 µM; calls only at 10 µM (by protocol); 0.98% of 190,000 active; AID 463193;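 active means percentage of spot-positive cells more than 3 SD above its plate mean, without a fluorescence outlier flag or 80% toxicity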
# Insulin prom up: MIN6 insulin promoter up-regulation | z-score at 5 µM | MIN6 insulin promoter-GFP reporter, high-content imaging; hits give high values | 0.3% of 190,000 active;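 active means z-score above 3 at 5 µM with at least 500 cells counted in the well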
# b-catenin transl: beta-catenin nuclear translocation modulation | nuclear translocation activity, % at 5 µM | 0.3% of 190,000 active | HeLa beta-catenin nuclear translocation, immunofluorescence imaging | AID 1665;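 active means nuclear translocation activity above 50% at 5 µM, with a well cell count of 50 or more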;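 further: per-cell ratio of nuclear to cytoplasmic median beta-catenin stain intensity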
#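 Test system: human HeLa cells, endogenous beta-catenin. Times: 24 h compound exposure, 37°C. Measured by: beta-catenin immunofluorescence imaging with DAPI.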
# MT stabilize HCS: microtubule stabilization, imaging screen; HeLa tubulin immunostaining HCS, 24 h; share of cells brighter than vehicle mean+2SD; % tubulin-high responders, % at 10 µM; 0.83% of 200,000 active; AID 2205;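 active means plate Z-score above 3 for both tubulin-high and condensed-nucleus cell shares, with cell loss under 80%, at 10 µM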;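 further: anti alpha tubulin signal scored within the nucleus-defined area of each cell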
# Numbers stand for hits; i = inactive; ? = inconclusive; nt = no result given; + = active, no number.
SMILES,Dynein cargo inh,Autophagy mod,Insulin prom up,b-catenin transl,MT stabilize HCS
Cc1cc(SCCOc2ccccc2)nc(N)n1,i,i,3.13,i,i
Cn1c(=O)[nH]c(=O)c2c1nc(NC1CCCCC1)n2CCO,i,nt,i,i,nt
Cc1cc(OCC(=O)c2cccc(C(F)(F)F)c2)n2cnnc2n1,i,nt,i,i,nt
O=C(Nc1ccc(C2CCCCC2)cc1)C1CCCN(c2ncccn2)C1 (centres undefined),nt,nt,3.77,i,nt
COc1cc(CC(=O)OCC(=O)c2ccc3c(c2)OCCO3)cc(OC)c1OC,i,+,?,157.7,17.2
CN(C)c1ccc(/C=C/c2ccc3ccccc3n2)cc1,i,nt,7.3,i,nt
COc1ccc2nc(/C=N/NC(=O)CCCCCNC(=O)OC(C)(C)C)ccc2c1,i,nt,nt,i,nt
Cc1ccc(Nc2nc(=O)c3cccnc3s2)c(Br)c1,i,nt,i,i,nt
CCn1c(SCC(=O)c2c[nH]c3ccccc23)nc2cc(S(=O)(=O)N3CCOCC3)ccc21,i,i,3.09,i,i
COc1ccc(/C=C/C(=O)c2ccc(Cl)s2)cc1O,-3.79,i,i,nt,i
CCOc1ccc2c(c1)/C(=C(\C(Cl)=C(Cl)Cl)[N+](=O)[O-])N2,i,i,i,i,i
COC(=O)c1c(C)[nH]c(C(=O)/C=C/c2ccccc2F)c1C,i,nt,i,i,nt
COc1ccc(/C=N/NC(N)=S)cc1OC(=O)c1ccccc1,i,i,i,i,37.5
CNc1ccc(Br)cc(C(=O)/C=C/c2cccc(OC)c2)c1=O,i,i,nt,i,12.9
Cc1ccc(CSc2nccc(-c3c(C)nc4ccccn34)n2)cc1,i,nt,nt,55,nt
COc1ccc(C(=O)c2ccccc2)cc1,i,i,i,?,i
c1ccc(-c2cn3nc(-c4ccccc4)c(-c4ccccc4)nc3n2)cc1,i,+,i,i,i
COc1ccc(Cn2c(C3CCCCC3)nc3c(c(=O)c4ccccc4n3C)c2=O)cc1,i,nt,nt,i,nt
CCn1c(SCC(N)=O)nc2cc(S(=O)(=O)N3CCOCC3)ccc21,i,i,i,i,i
c1ccc2cc(CNCc3cccc4ccccc34)ccc2c1,i,nt,i,i,nt
Cc1c2ccccc2nc2c(F)c(NC(C)C)c(F)c(F)c12,i,+,nt,i,i
COc1ccc(-c2nc(Cn3c(SCc4ccc(C)cc4)nc4ccncc43)c(C)o2)cc1OC,i,i,i,nt,i
CC1CC(=O)c2c(cc3c(-c4c(O)cc(O)c5c(O)c6c(cc45)OC(C)CC6=O)c(O)cc(O)c3c2O)O1 (centres undefined),i,i,i,i,32
O=C(NCCNC1CCC(c2ccccc2)CC1)c1cccs1 (centres undefined),i,i,nt,i,i
COc1ccc(C(=O)NC(=S)Nc2ccc(S(N)(=O)=O)cc2)cc1,i,i,i,i,i
SMILES,Dynein cargo inh,Autophagy mod,Insulin prom up,b-catenin transl,MT stabilize HCS
O=[N+]([O-])c1cc(S(=O)(=O)N2CCCC2)ccc1SCCO,i,i,i,i,i
CCOC(=O)C(C(=O)OCC)C1CCS(=O)(=O)C1 (centres undefined),i,+,i,i,i
CCc1[nH]nc(C(=O)N2CCCC(CCC(=O)N3CCN(c4ccccn4)CC3)C2)c1C (centres undefined),i,i,nt,i,i
CCCN1C(=O)/C(=C/c2ccc(N3CCCC3)c(C)c2)NC1=S,i,+,nt,nt,i
CCOc1ccc(S(=O)(=O)Nc2cccc(N(C)S(C)(=O)=O)c2)cc1,i,i,?,i,i
COc1ccc(N2CCN(C(=O)Cn3c(=O)[nH]c4ccccc4c3=O)CC2)cc1,i,i,i,i,i
Cc1[nH]n(-c2nc(-c3ccc(Cl)cc3)cs2)c(=O)c1N=Nc1ccc(O)cc1,i,i,i,i,i
CC(=O)CSc1nnc2c3ccccc3nc(C(C)(C)C)n12,i,i,nt,i,i
CCCC1C2C(=O)N(c3cccc(C)c3)C(=O)C2ON1c1ccccc1 (centres undefined),i,nt,i,i,nt
COC(=O)c1cc(NC(=O)/C=C/c2ccccc2)ccc1O,i,i,nt,i,i
CC(=O)Nc1ccc(NC(=O)C2CCCN(c3ncccn3)C2)cc1 (centres undefined),i,i,i,i,i
COC(=O)c1c(C)oc2ccc(N(C(=O)c3ccncc3)S(=O)(=O)c3ccc(C)cc3C)cc12,i,i,i,i,14
O=C(N/N=C/c1c[nH]c2ccccc12)c1cc(-c2cccc3ccccc23)n[nH]1,i,i,i,i,26.6
O=C(O)/C=C/C(=O)Nc1ccc(NC(=O)c2ccccc2)c(Cl)c1,i,i,i,i,i
COc1ccc(C(=O)NNC(=O)C2CCCN(C3CC(=O)N(c4ccccc4)C3=O)C2)cc1 (centres undefined),i,nt,i,i,nt
CSc1ccccc1C(=O)Nc1ccccc1C(=O)NC(C)C,i,i,i,i,i
CCOc1cc(/C=N/NC(N)=S)cc(Br)c1OCc1ccccc1C,i,+,i,i,i
CCN(CC)c1ccc(/C=C(/C#N)C(=O)NC(C)C)o1,i,i,nt,i,i
Cc1ccc(N=Cc2nc(/C=C/c3cccc([N+](=O)[O-])c3)oc2O)cc1,i,+,i,i,i
COc1ccccc1-n1cnnc1SCC(=O)Nc1cc(C)on1,i,i,nt,i,16.6
Cc1cc(C)c(C(=O)Nc2ccccc2)c(CC(C)(C)C(=O)O)c1,i,nt,i,i,nt
COC(=O)c1c(C)oc2ccc(N(C(=O)c3ccncc3)S(=O)(=O)c3ccc(C)cc3)cc12,i,i,?,162,i
CC1(C(=O)NCCN2CCOCC2)C=CCN1C(=O)c1ccccc1 (centres undefined),i,+,i,i,i
Cc1cccc(C(=O)N2CCN(C(=O)c3cccc(C)c3)C(C)C2)c1 (centres undefined),i,+,nt,nt,i
Cc1nc2c(oc3ccccc32)c(=O)o1,i,i,4.2,i,i
SMILES,Dynein cargo inh,Autophagy mod,Insulin prom up,b-catenin transl,MT stabilize HCS
O=C(C1CCN(Cc2ccccc2)CC1)N1CCN(C/C=C/c2ccccc2)CC1,i,+,i,i,i
Cc1ccc(-c2cc(C(F)F)n3ncc(C(=O)Nc4c(C)nn(Cc5c(Cl)cccc5Cl)c4C)c3n2)cc1,i,+,i,i,i
COc1ccc(N/C(N)=N/c2nc(CSc3nnc(C)s3)cc(=O)[nH]2)cc1,i,i,nt,i,i
FC(F)(F)Oc1ccc(NC(=S)Nc2ccccc2N2CCOCC2)cc1,i,nt,i,i,nt
Cc1nn(-c2c(Cl)cc(Cl)cc2Cl)c(=O)c2ccccc12,i,i,3.4,nt,i
COc1ccc(CCn2c(C3CCCCC3)nc3c(c(=O)c4ccccc4n3C)c2=O)cc1,i,nt,i,51,nt
Cc1ccc2nc(SCC(=O)Nc3ccccc3N3CCOCC3)c(C#N)cc2c1,i,+,i,i,46.3
COc1ccc(OCC(=O)Nc2ccccc2-c2ccccc2)cc1,i,i,i,i,34
CC(C)n1cc(/C(N)=N/O)c(=O)n(Cc2ccccc2)c1=O,i,nt,i,i,nt
Cn1c(-c2c(N)n(-c3ccccc3)c3nc4ccccc4nc23)nc2ccccc21,i,+,i,i,i
Nc1nonc1C(=O)NCCNCc1cc(Br)ccc1OCc1ccc(F)cc1,i,+,?,i,i

# From PubChem BioAssay
